Five molecules from ChEMBL document CHEMBL3632620, “Synthesis, characterization, crystal structure determination and biological screening of novel N-1 and C5 alkyl substituted scaffolds of pyrimidine” (2015) can be followed below.

Experiment [1] relates to Salmonella enterica subsp. enterica serovar Abony. In words: Antibacterial activity against Salmonella abony NCTC 6017 assessed as growth inhibition at 100 ug/ml after 8 to 24 hrs by agar well diffusion method. Type of experiment: functional. To be noted: read-out: DIZ. In a few lines:
(§1)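 Agar well diffusion on nutrient agar (peptone, yeast extract, NaCl, 2% agar, pH 7). Suspensions were set to 0.5 McFarland in sterile water, final inoculum 5x10^7 CFU/mL. Plates were swabbed and left 15 min, then ~4 mm wells received 100 µL compound in DMSO, with DMSO as control. Plates stood 2 h at room temperature, then 24 h at 37 °C. Inhibition zone diameter was measured.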
Background: Agar diffusion results depend on both activity and mobility in agar.

The subject of experiment [2] is Staphylococcus epidermidis. In words: Antibacterial activity against Staphylococcus epidermidis ATCC 12228 assessed as growth inhibition at 25 ug/ml after 8 to 24 hrs by agar well diffusion method. Type of experiment: functional. The method, boiled down: as §1
Experiment [3] concerns Staphylococcus epidermidis. Put plainly: Antibacterial activity against Staphylococcus epidermidis ATCC 12228 assessed as growth inhibition at 100 ug/ml after 8 to 24 hrs by agar well diffusion method. The experiment is classed as functional. In a few lines: as §1
Experiment [4] concerns Escherichia coli. Put plainly: Antibacterial activity against Escherichia coli ATCC 8739 after 24 to 48 hrs. The experiment is classed as functional. In a few lines:
(§2)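 Broth MIC in nutrient broth, pH 7.0. Inoculum came from a 16 h culture set to 0.5 McFarland, then diluted 10-fold to 1.2x10^7 CFU/mL. Compounds went from a 4 mg/mL DMSO stock to final 250 to 0.03 µg/mL. Controls were inoculum without compound and compound without inoculum. Incubation was 24-48 h at 37 °C. Then 5 µL was spotted onto agar for 24 h at 37 °C. MIC is the lowest concentration with no visible growth.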

Experiment [5] deals with Staphylococcus aureus. Put plainly: Antibacterial activity against Staphylococcus aureus ATCC 6538P after 24 to 48 hrs. The experiment is classed as functional. In a few lines: as §2
The subject of experiment [6] is Salmonella enterica subsp. enterica serovar Abony. Put plainly: Antibacterial activity against Salmonella abony NCTC 6017 after 24 to 48 hrs. The experiment is classed as functional. In a few lines:
as §2

Experiment [7] has as its system Staphylococcus epidermidis. Put plainly: Antibacterial activity against Staphylococcus epidermidis ATCC 12228 after 24 to 48 hrs. The experiment is classed as functional. In a few lines:
as §2

In experiment [8] the test system is Escherichia coli. In words: Antibacterial activity against Escherichia coli ATCC 8739 assessed as growth inhibition at 25 to 100 ug/ml at 12 hrs by agar well diffusion method. Type of experiment: functional, organism-based.
In experiment [9] the test system is Staphylococcus aureus. Put plainly: Antibacterial activity against Staphylococcus aureus ATCC 6538P assessed as growth inhibition at 25 to 100 ug/ml at 12 hrs by agar well diffusion method. Type of experiment: functional, organism-based.
Experiment [10] has as its system Salmonella enterica subsp. enterica serovar Abony. In words: Antibacterial activity against Salmonella abony NCTC 6017 assessed as growth inhibition at 25 to 100 ug/ml at 12 hrs by agar well diffusion method. The experiment is classed as functional, organism-based.
For experiment [11], the system named is Staphylococcus epidermidis. In words: Antibacterial activity against Staphylococcus epidermidis ATCC 12228 assessed as growth inhibition at 25 to 100 ug/ml at 12 hrs by agar well diffusion method. The experiment is classed as functional, organism-based.
The test system of experiment [12] is Escherichia coli. In words: Antibacterial activity against Escherichia coli ATCC 8739 assessed as growth inhibition at 25 ug/ml after 8 to 24 hrs by agar well diffusion method. To be noted: read-out: DIZ. The experiment is classed as functional. The method, boiled down:
as §1

Experiment [13] has as its system Escherichia coli. Put plainly: Antibacterial activity against Escherichia coli ATCC 8739 assessed as growth inhibition at 100 ug/ml after 8 to 24 hrs by agar well diffusion method. The experiment is classed as functional. To be noted: read-out: DIZ. In a few lines:
as §1

Experiment [14] has as its system Staphylococcus aureus. Put plainly: Antibacterial activity against Staphylococcus aureus ATCC 6538P assessed as growth inhibition at 25 ug/ml after 8 to 24 hrs by agar well diffusion method. Type of experiment: functional. To be noted: read-out: DIZ. In a few lines: as §1
For experiment [15], the system named is Staphylococcus aureus. In words: Antibacterial activity against Staphylococcus aureus ATCC 6538P assessed as growth inhibition at 100 ug/ml after 8 to 24 hrs by agar well diffusion method. The experiment is classed as functional. Conditions: read-out: DIZ. The method, boiled down: as §1
In experiment [16] the test system is Salmonella enterica subsp. enterica serovar Abony. Put plainly: Antibacterial activity against Salmonella abony NCTC 6017 assessed as growth inhibition at 25 ug/ml after 8 to 24 hrs by agar well diffusion method. To be noted: read-out: DIZ. Type of experiment: functional. In a few lines: as §1

A word on the MIC: it is the lowest concentration found to suppress growth. Lower therefore signals inhibition by little substance.

Values after ≈ are worked out from the molar mass of the structure shown. Active and inactive are the calls of the source. The rule behind the calls is not given here.

Consider `CCOC(=O)C1(C)C(C)NC(=S)N(C)C1c1ccc(Cl)cc1` (stereo unspecified), for which the zone of inhibition at 100 µg/mL came out at 28 mm in [1], 20 mm with Escherichia coli [13] and 23 mm in the experiment on Staphylococcus aureus [15]. Further, the “diameter of the inhibition zone (DIZ)” value in experiment [2] and in [3] was “inactive” throughout. The minimal inhibitory concentration (MIC) was 16 µg/mL (≈ 46.9 µM) with Escherichia coli [4], 16 µg/mL (≈ 46.9 µM) with Staphylococcus aureus [5], 8 µg/mL (≈ 23.5 µM) in experiment [6] and more than 250 µg/mL in [7]. For the same molecule, the result (in the experiment on Escherichia coli [8]; in the experiment on Staphylococcus aureus [9]; in [10]; in experiment [11]) was inactive. Moreover, the zone of inhibition at 25 µg/mL stood at 20 mm with Escherichia coli [12], 18 mm in the experiment on Staphylococcus aureus [14] and 18 mm in experiment [16].

Regarding `CCOC(=O)C1(C)C(C)NC(=O)N(C)C1c1ccc(N(C)C)cc1` (stereo unspecified), the figures for the zone of inhibition at 100 µg/mL (in experiment [1]; in the experiment on Escherichia coli [13]; in the experiment on Staphylococcus aureus [15]) were 22 mm, 14 mm and 16 mm, respectively. Besides, the “diameter of the inhibition zone (DIZ)” value in [2] and in experiment [3] was “inactive” each time. The MIC is 68 µg/mL (≈ 204 µM) in the experiment with Escherichia coli [4], 32 µg/mL (≈ 96 µM) in the experiment on Staphylococcus aureus [5], 16 µg/mL (≈ 48 µM) in experiment [6] and more than 250 µg/mL in experiment [7]. Also, the result (in the experiment on Escherichia coli [8]; in the experiment with Staphylococcus aureus [9]; in experiment [10]; in [11]) was inactive. Also, the figures for the zone of inhibition at 25 µg/mL (in the experiment with Escherichia coli [12]; with Staphylococcus aureus [14]; in [16]) were 10 mm, 12 mm and 10 mm, respectively.

In the case of `CCOC(=O)C1(C)C(C)NC(=O)N(C)C1c1ccc(O)cc1` (stereo unspecified), the zone of inhibition at 100 µg/mL in experiment [1] came to 14 mm; in the experiment with Escherichia coli [13], 10 mm; with Staphylococcus aureus [15] it was 12 mm. Further, the “diameter of the inhibition zone (DIZ)” value in experiment [2] and in [3] was “inactive” throughout. In addition, the minimal inhibitory concentration (MIC) against Escherichia coli [4] is 125 µg/mL (≈ 408 µM); in the experiment on Staphylococcus aureus [5] it was 68 µg/mL (≈ 222 µM); in experiment [6], 68 µg/mL (≈ 222 µM); in experiment [7], more than 250 µg/mL. In addition, the result (in the experiment on Escherichia coli [8]; in the experiment on Staphylococcus aureus [9]; in [10]; in experiment [11]) was inactive. Besides, the zone of inhibition at 25 µg/mL in the experiment on Escherichia coli [12] amounted to 8 mm; in the experiment on Staphylococcus aureus [14], 10 mm; in [16], 11 mm.

`CN[C@@H]1[C@H](O[C@H]2[C@H](O[C@H]3[C@H](O)[C@@H](O)[C@H](N=C(N)N)[C@@H](O)[C@@H]3N=C(N)N)O[C@@H](C)[C@]2(O)C=O)O[C@@H](CO)[C@H](O)[C@H]1O` [STREPTOMYCIN]: the values for the zone of inhibition at 100 µg/mL (in [1]; in the experiment with Escherichia coli [13]; in the experiment on Staphylococcus aureus [15]) were 18 mm, 16 mm and 16 mm, respectively. The “diameter of the inhibition zone (DIZ)” value in experiment [2] and in experiment [3] was “inactive” each time. Also, the minimum inhibitory concentration (MIC) in the experiment with Escherichia coli [4] is 32 µg/mL (≈ 55 µM); with Staphylococcus aureus [5], 32 µg/mL (≈ 55 µM); in experiment [6], 32 µg/mL (≈ 55 µM); in experiment [7], more than 250 µg/mL. For the same molecule, the zone of inhibition at 25 µg/mL worked out at 14 mm in the experiment with Escherichia coli [12], 12 mm in the experiment with Staphylococcus aureus [14] and 25 mm in experiment [16].

For the molecule `O=C(N[C@H](CO)[C@H](O)c1ccc([N+](=O)[O-])cc1)C(Cl)Cl` [CHLORAMPHENICOL], the zone of inhibition at 100 µg/mL was 32 mm in [1], 35 mm in experiment [3] (read-out: DIZ), 24 mm with Escherichia coli [13] and 28 mm with Staphylococcus aureus [15]. The zone of inhibition at 25 µg/mL in experiment [2] (read-out: DIZ) was 14 mm; with Escherichia coli [12], 20 mm; in the experiment with Staphylococcus aureus [14], 20 mm; in experiment [16], 19 mm. Also, the results for the minimal inhibitory concentration (MIC) (in the experiment with Staphylococcus aureus [5]; in experiment [6]; in experiment [7]) were 8 µg/mL (≈ 24.8 µM), 4 µg/mL (≈ 12.4 µM) and 4 µg/mL (≈ 12.4 µM), respectively.
